{
  "source": "paper PMC7069368",
  "about": "(MedChemComm, 2019)",
  "key": {"[1]": {"details": "Ames test; cited from earlier work"}, "HeLa cells": {"system": "HeLa cells", "details": "10 μM compound; % of cell growth; data provided from previous studies ref 10, 11; cited from earlier work"}, "[2]": {"experiment": "Thermodynamic solubility assay", "format": "physicochemical", "details": "in vitro ADME, data not shown", "how_it_was_run": "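Solid test compound (0.2–0.5 mg) was saturated in PBS and shaken at 900 rpm, room temperature, for 48 h. It was centrifuged 30 min at 10 000×g, 23 °C. The supernatant was diluted 10–1000× in acetonitrile/H₂O (50/50) in two steps and quantified by LC-MS/MS.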"}, "Caco-2 cell monolayers": {"system": "Caco-2 cell monolayers", "experiment": "Caco-2 permeability", "details": "in vitro ADME, data not shown", "how_it_was_run": "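Caco-2 monolayers (passage 94–105) were grown on permeable filters and used on day 21 after seeding. Filters were washed with pre-warmed HBSS. Drug solution (1 μM, prewarmed to 37 °C) was applied as donor to the apical or basolateral side. Both chambers were at pH 7.4.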"}, "Pharmacokinetics in mice": {"experiment": "Pharmacokinetics in mice", "format": "in vivo", "details": "mouse, PO 10 mg kg^–1 in lipid emulsion", "how_it_was_run": "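Female C3H mice (9-week C3H/HeOuJ or 22-week C3H/HeJ, by compound) got 10 mg kg⁻¹ as a 100 μL gavage, three per dose and route. The vehicle was 55% capmul, 15% akomed, 15% ethanol and 15% cremophor, emulsified with lukewarm water. Tail-vein blood (20 μL) was taken at 0.5, 1, 2, 4, 8 and 24 h and mixed with acetonitrile. It was methanol-extracted and quantified against spiked blank mouse blood standards.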"}, "[3]": {"system": "C. trachomatis serovar L2", "experiment": "Reinfect assay", "format": "cell-based, Chlamydia trachomatis", "how_it_was_run": "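HeLa 229 cells were infected with serovar L2 EBs in HBSS at MOI 0.3–0.5. Test compound (2.5 or 1 μM in RPMI) was added at 1 h, then incubated 44–48 h. Cells were lysed with cold water, and EBs in SPG were 10-fold serially diluted onto fresh HeLa cells. After 44–46 h, cells were methanol-fixed and stained (anti-Chlamydia/FITC, DAPI). IFUs were counted by automated microscopy and given as % of DMSO control. Three independent experiments, duplicates.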"}, "C. trachomatis serovar D": {"system": "C. trachomatis serovar D", "experiment": "C. trachomatis in vivo infection model", "set-up": "species or system mouse", "how_it_was_run": "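Female C3H/HeJ mice, 8 weeks old, got 2.4 mg medroxyprogesterone acetate s.c. 10 and 3 days pre-infection. Vaginal mucus was swabbed away before intravaginal inoculation (5000 […], 10 μL SPG), with 30 min inverted under anaesthesia. Gavage of 100 μL of 2.33 mg mL⁻¹ in capmul/akomed/cremophor/EtOH water emulsion (n=9), vehicle alone (n=9), or 2 mg mL⁻¹ doxycycline (n=6) began at 10 h, then every 12 h for 7 days.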"}},
  "note": "Entries after “also recorded” stand apart in the source; their conditions may differ. Marks after values point to notes of the source that are not given here.",
  "data": [
    {"smiles": "Nc1c(Cc2cccc3ccccc23)c(C2CC2)c2n(c1=O)C(C(=O)Nc1ccccc1)CS2", "note": "(stereo not drawn) [Compound 2]", "values": [
      {"measurement": "Mutagenic potential", "setting": "[1]", "value": "no mutagenic potential"},
      {"measurement": "HeLa viability 10 μM (%)", "setting": "HeLa cells", "value": "101 ± 3 ^a %"},
      {"measurement": "Solubility (in words)", "setting": "[2]", "value": "poor solubility"},
      {"measurement": "Permeability (in words)", "setting": "Caco-2 cell monolayers", "value": "moderate permeability"}
    ]},
    {"smiles": "Nc1c(Cc2cccc3ccccc23)c(C2CC2)c2n(c1=O)C(n1cc(-c3ccccc3)nn1)CS2", "note": "(stereo not drawn) [Compound 3]", "values": [
      {"measurement": "Mutagenic potential", "setting": "[1]", "value": "no mutagenic potential"},
      {"measurement": "HeLa viability 10 μM (%)", "setting": "HeLa cells", "value": "105 ± 4 ^a %"},
      {"measurement": "Oral uptake / oral data (in words)", "setting": "Pharmacokinetics in mice", "value": "too low to be able to be quantified"}
    ]},
    {"smiles": "COc1c(Cc2cccc(C)c2C)cc(=O)n2c1SCC2C(=O)Nc1cc(C)cc(F)c1", "note": "(stereo not drawn) [Compound 18, 7-(2,3-Dimethylbenzyl)-N-(3-fluoro-5-methylphenyl)-8-methoxy-5-oxo-2,3-dihydrothiazolo[3,2-a]pyridine-3-carboxamide]", "values": [
      {"measurement": "Oral uptake / oral data (in words)", "setting": "Pharmacokinetics in mice", "value": "too low to allow for proper determination of pharmacokinetic parameters; also recorded: too low to be able to be quantified"}
    ]},
    {"smiles": "O=C(Nc1ccccc1)C1CSc2c(C3CC3)c(Cc3cccc4ccccc34)cc(=O)n21", "note": "(stereo not drawn) [Compound 24, 8-cyclopropyl-7-(naphthalen-1-ylmethyl)-5-oxo-N-phenyl-3,5-dihydro-2H-thiazolo[3,2-a]pyridine-3-carboxamide]", "values": [
      {"measurement": "HeLa viability 10 μM (%)", "setting": "HeLa cells", "value": "100 ± 4 ^a %"}
    ]},
    {"smiles": "CS(=O)(=O)Nc1c(Cc2cccc3ccccc23)cc(=O)n2c1SCC2C(=O)Nc1ccccc1", "note": "(stereo not drawn) [Compound 30, 8-(Methylsulfonamido)-7-(naphthalen-1-ylmethyl)-5-oxo-N-phenyl-2,3-dihydrothiazolo[3,2-a]pyridine-3-carboxamide]", "values": [
      {"measurement": "Concentrations inhibiting C. trachomatis infectivity (in words)", "setting": "[3]", "value": "low micromolar concentrations"},
      {"measurement": "Effect on vaginal C. trachomatis infection (IFUs per vaginal swab)", "setting": "C. trachomatis serovar D; C3H/HeJ mice, 10 mg kg^–1 oral gavage twice a day for 7 days", "value": "the course of infection was not improved; also recorded: did not affect vaginal C. trachomatis infection"},
      {"measurement": "Tolerability (vital signs)", "setting": "C. trachomatis serovar D; mice, 10 mg kg^–1 oral gavage twice a day", "value": "no negative vital signs"}
    ]}
  ]
}
